# Laboratory results: ChEMBL document CHEMBL4823270, “A first-in-class anticancer dual HDAC2/FAK inhibitors bearing hydroxamates/benzamides capped by pyridinyl-1,2,4-triazoles” (Eur J Med Chem, 2021)
# The source made the active and inactive calls. No cut-off for these calls is given here.
# Experiments:
# [1] = test system: HCT-116; assay: Growth inhibition of human HCT-116 cells at 10 uM incubated for 24 hrs by MTT assay relative to control; type: functional; details: read-out: GI
# Method in brief: (§1)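 Cells seeded at 1 × 10^4 per well, cultured overnight, then exposed to 10 μM compound or DMSO (negative control) for 24 h. After a PBS wash, MTT (2 mg/ml) was added for 4 h at 37°C and formazan dissolved in DMSO. OD read at 570 nm. Growth inhibition = 1 − (OD treated/OD control); at least three independent experiments.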
# [2] = test system: HT-29; assay: Growth inhibition of human HT-29 cells at 10 uM incubated for 24 hrs by MTT assay relative to control; type: functional; details: read-out: GI; method in brief: as §1
# [3] = test system: K562; assay: Growth inhibition of human K562 cells at 10 uM incubated for 24 hrs by MTT assay relative to control; type: functional; details: read-out: GI; method in brief: as §1
# [4] = test system: KG-1; assay: Growth inhibition of human KG-1 cells at 10 uM incubated for 24 hrs by MTT assay relative to control; type: functional; details: KG-1, 24 h; method in brief: as §1
# [5] = test system: CAKI-1; assay: Growth inhibition of human CAKI-1 cells at 10 uM incubated for 24 hrs by MTT assay relative to control; type: functional; details: read-out: GI; method in brief: as §1
# [6] = test system: A498; assay: Antiproliferative activity against human A498 cells assessed as cell growth inhibition incubated for 24 hrs by MTT assay; type: functional, cell-based; details: A498, 24 h
# [7] = biological target: T1, Histone deacetylase 2 (Homo sapiens, UniProt Q92769); assay: Inhibition of human full-length recombinant HDAC2 preincubated for 5 mins followed by HDAC substrate addition and further incubated for 45 mins by fluorescence microplate reader assay
# T1 sequence (Q92769 whole entry): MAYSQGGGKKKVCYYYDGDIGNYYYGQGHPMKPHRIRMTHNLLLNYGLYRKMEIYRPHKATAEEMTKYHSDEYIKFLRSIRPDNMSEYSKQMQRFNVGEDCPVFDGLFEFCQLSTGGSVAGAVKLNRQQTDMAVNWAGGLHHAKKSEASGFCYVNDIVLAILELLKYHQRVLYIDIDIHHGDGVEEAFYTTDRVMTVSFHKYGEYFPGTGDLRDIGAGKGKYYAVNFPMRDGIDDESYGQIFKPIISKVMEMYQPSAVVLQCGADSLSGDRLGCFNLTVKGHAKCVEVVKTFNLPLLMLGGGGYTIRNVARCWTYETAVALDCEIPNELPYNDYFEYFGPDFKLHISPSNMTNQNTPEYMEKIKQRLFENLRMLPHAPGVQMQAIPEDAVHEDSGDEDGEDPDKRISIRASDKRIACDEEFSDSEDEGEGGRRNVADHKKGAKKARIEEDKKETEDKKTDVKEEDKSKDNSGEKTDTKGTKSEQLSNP
# [8] = biological target: Histone deacetylase 3 (Homo sapiens, UniProt O15379); assay: Inhibition of human full-length recombinant HDAC3 preincubated for 5 mins followed by HDAC substrate addition and further incubated for 45 mins by fluorescence microplate reader assay
# Chain of Histone deacetylase 3 (O15379 whole entry): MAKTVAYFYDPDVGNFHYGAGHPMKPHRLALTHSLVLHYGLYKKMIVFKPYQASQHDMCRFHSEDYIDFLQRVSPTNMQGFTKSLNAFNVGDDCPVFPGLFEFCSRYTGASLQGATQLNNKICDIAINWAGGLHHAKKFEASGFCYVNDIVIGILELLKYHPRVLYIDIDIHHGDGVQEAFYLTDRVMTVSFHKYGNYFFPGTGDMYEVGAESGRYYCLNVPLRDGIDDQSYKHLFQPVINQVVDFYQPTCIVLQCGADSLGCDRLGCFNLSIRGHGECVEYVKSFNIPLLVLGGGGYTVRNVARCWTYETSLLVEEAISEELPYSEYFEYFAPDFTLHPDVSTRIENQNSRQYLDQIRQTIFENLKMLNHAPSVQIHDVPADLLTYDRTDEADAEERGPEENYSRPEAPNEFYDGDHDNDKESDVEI
# [9] = biological target: T2, Histone deacetylase 8 (Homo sapiens, UniProt Q9BY41); assay: Inhibition of human full-length recombinant C-terminal His-tagged HDAC8 expressed in baculovirus infected Sf9 insect cells preincubated for 5 mins followed by HDAC substrate addition and further incubated for 45 mins by fluorescence microplate reader assay
# T2 sequence (Q9BY41 whole entry): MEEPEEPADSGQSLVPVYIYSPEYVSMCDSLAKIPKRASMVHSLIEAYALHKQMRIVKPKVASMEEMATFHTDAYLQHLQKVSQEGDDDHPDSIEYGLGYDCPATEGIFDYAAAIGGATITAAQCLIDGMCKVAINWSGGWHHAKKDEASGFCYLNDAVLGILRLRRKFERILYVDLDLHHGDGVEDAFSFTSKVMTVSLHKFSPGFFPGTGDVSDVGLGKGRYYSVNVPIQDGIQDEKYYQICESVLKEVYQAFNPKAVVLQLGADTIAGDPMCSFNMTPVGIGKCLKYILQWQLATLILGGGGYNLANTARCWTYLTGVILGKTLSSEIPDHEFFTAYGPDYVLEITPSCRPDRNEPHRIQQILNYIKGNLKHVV
# [10] = biological target: T1, Histone deacetylase 2; assay: Inhibition of HDAC2 in human A498 cells assessed as reduction in HDAC2 expression by Western blot analysis; type: cell-based
# Method in brief: (§2)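 40 μg protein (Bradford) resolved by SDS-PAGE, transferred to PVDF, blocked 1 h in milk or BSA. Primary antibody overnight, HRP secondary 1 h, ECL detection; β-actin as loading control.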
# [11] = biological target: T3, Focal adhesion kinase 1 (Homo sapiens, UniProt Q05397); assay: Inhibition of FAK in human A498 cells assessed as reduction in FAK phosphorylation by Western blot analysis; type: cell-based; method in brief: as §2
# T3 sequence (Q05397 2-1052 limits assumed): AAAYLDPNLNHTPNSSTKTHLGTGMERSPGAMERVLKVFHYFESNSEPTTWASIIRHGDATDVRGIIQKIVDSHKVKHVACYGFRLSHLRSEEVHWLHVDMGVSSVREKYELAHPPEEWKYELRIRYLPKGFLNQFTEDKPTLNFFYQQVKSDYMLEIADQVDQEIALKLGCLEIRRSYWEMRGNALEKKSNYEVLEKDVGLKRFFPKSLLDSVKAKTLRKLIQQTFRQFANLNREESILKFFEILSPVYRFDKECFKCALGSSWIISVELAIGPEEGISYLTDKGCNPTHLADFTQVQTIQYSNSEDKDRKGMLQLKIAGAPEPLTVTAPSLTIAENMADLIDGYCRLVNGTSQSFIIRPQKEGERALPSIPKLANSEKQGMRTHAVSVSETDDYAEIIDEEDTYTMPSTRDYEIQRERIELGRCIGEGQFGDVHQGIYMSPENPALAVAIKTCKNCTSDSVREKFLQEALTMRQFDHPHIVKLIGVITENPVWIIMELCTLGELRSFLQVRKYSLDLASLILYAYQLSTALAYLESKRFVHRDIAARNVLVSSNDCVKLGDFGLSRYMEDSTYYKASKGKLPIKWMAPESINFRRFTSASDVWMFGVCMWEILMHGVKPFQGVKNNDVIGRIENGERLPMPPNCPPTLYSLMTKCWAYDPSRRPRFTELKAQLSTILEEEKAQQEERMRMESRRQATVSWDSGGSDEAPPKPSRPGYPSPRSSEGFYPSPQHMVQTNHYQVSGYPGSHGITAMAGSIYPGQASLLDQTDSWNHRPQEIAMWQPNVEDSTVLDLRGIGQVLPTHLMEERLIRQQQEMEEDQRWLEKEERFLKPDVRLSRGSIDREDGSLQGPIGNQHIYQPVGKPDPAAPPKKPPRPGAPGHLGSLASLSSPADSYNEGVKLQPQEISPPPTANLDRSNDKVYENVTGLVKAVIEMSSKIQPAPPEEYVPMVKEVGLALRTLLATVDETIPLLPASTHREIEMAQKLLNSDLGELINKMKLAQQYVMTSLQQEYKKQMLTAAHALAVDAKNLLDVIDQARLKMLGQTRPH
# [12] = biological target: T3, Focal adhesion kinase 1; assay: Inhibition of FAK in human CAKI-1 cells assessed as reduction in FAK phosphorylation by Western blot analysis; type: cell-based; method in brief: as §2
# [13] = test system: A498; assay: Induction of cell cycle arrest in human A498 cells assessed as accumulation at G2/M phase incubated for 24 hrs by propidium iodide based flow cytometry analysis (reference value: 18 %); type: functional
# Method in brief: (§3)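 Cells at 1 × 10^5/mL treated with 0.75 or 1.5 μM compound or DMSO (negative control) for 24 h, harvested and washed in PBS. Fixed by dropwise ice-cold 80% ethanol with vortexing, held overnight, washed twice, PI-stained 20 min in the dark. Phase distribution read by flow cytometry.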
# [14] = test system: A498; assay: Induction of apoptosis in human A498 cells at 0.75 to 1.5 uM measured after 24 hrs by Annexin-V/propidium iodide staining based flow cytometry relative to control; type: functional; details: dose 0.75-1.5 µM
# Method in brief: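 Cells in supplemented medium with 10% FBS at 37 °C, 5% CO2, exposed to 0.75 or 1.5 μM compound, or DMSO as negative control, for 24 h. Apoptosis assessed by annexin V/PI staining per kit instructions, then flow cytometry; apoptotic cell percentage quantified against control.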
# [15] = biological target: T1, Histone deacetylase 2; assay: Inhibition of HDAC2 in human A498 cells assessed as reduction in HDAC2 expression pretreated for 12 weeks followed by treatment for last 24 hrs by Western blot analysis; type: cell-based; details: time 85.0 day
# [16] = biological target: T3, Focal adhesion kinase 1; assay: Inhibition of FAK in human A498 cells assessed as reduction in FAK phosphorylation pretreated for 12 weeks followed by treatment for last 24 hrs by Western blot analysis; type: cell-based; details: time 85.0 day
# [17] = test system: A498; assay: Induction of apoptosis in human A498 cells assessed as activation of caspase-8 measured after 24 hrs by ELISA relative to control; type: functional
# [18] = test system: A498; assay: Induction of apoptosis in human A498 cells assessed as activation of caspase-3 measured after 24 hrs by ELISA relative to control; type: functional
# Method in brief: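 A-498 lysates were assayed for active caspase-3 protein by ELISA. Samples or standards were incubated 2 h at room temperature, then caspase-3 (active) detection antibody for 1 h, anti-rabbit IgG-HRP for 30 min, and chromogen for 30 min. After the stop solution, the plate was read and values were taken from a fitted standard curve in pg/ml versus a negative control.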
# [19] = test system: CAKI-1; assay: Induction of cell cycle arrest in human CAKI-1 cells assessed as decrease in cell population at G1 phase at 1.5 uM incubated for 24 hrs by propidium iodide based flow cytometry analysis; type: functional; method in brief: as §3
structure (smiles),measurement,setting,value
Cn1c(SCCCCCC(=O)NO)nnc1-c1ccncc1,inhibition of growth at 10 µM,[1],60.1%
same,inhibition of growth at 10 µM,[2],68.3%
same,inhibition of growth at 10 µM,[3],40.1%
same,inhibition in vitro at 10 µM,[4],84.2%
same,inhibition of growth at 10 µM,[5],98.1%
same,IC50,[6],950 nM
same,IC50,[7],90 nM
same,IC50,[8],3410 nM
same,IC50,[9],7100 nM
same,inhibition,[10],Active
same,inhibition,[11],Active
same,inhibition,[12],Active
same,Activity,[13],65%
same,Activity,[14],50%
same,inhibition,[15],Active
same,inhibition,[16],Active
same,fold change (FC),[17],3
same,fold change (FC),[18],11
same,Activity,[19],Active
